This passage reports inhibition and IC50 results from ChEMBL document CHEMBL5512639, “Insights from structure-activity relationships and the binding mode of peptidic α-ketoamide inhibitors of the malaria drug target subtilisin-like SUB1” (Eur J Med Chem, 2024).

Each structure is given as a SMILES string. Calls of active or inactive are those of the source. The calls are words filed in the database; no cut-off is given here. Numbered stars: 1 amine (or outer) side, 2 acyl side, 3 side chain; on linkers, the order of the positions; unused ones are H or OH. Square brackets hold non-standard residues; d marks the D form. Peptide text beside a SMILES is read from it. * marks the point of attachment. Ala(1H-tetrazol-5-yl) = N[C@@H](Cc1nnn[nH]1)C(=O)O; Abu(4,4,4-F3) = N[C@@H](CC(F)(F)F)C(=O)O; Gly(cPent) = N[C@H](C(=O)O)C1CCCC1; X1 = C[C@H](N[*:1])C(=O)C(=O)[*:2]; Nva(3-Et) = CCC(CC)[C@H](N)C(=O)O; Pyrazinecarbonyl = O=C(c1cnccn1)*; NMeL = CN[C@@H](CC(C)C)C(=O)O; αMeL = CC(C)C[C@](C)(N)C(=O)O; hSer = N[C@@H](CCO)C(=O)O; Dab = NCC[C@H](N)C(=O)O; Abu = CC[C@H](N)C(=O)O; Dap = NC[C@H](N)C(=O)O; Aib = CC(C)(N)C(=O)O; Dha = C=C(N)C(=O)O; Sar = CNCC(=O)O; OAll = C=CCO*

One assay deals with Plasmodium falciparum. The assay can be described thus: Antiparasitic activity against Plasmodium falciparum infected in human Erythrocyte assessed as inhibition of merozoite egress from human Erythrocyte at 100 uM measured for 8 hrs by flow cytometry analysis relative to control. Type of assay: functional. The method in brief: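 P. falciparum cultured in human RBCs, RPMI 1640 with 25 mM HEPES, 2.5% Albumax II, 100 μM hypoxanthine, 37 °C, 5% O2/5% CO2. Sorbitol-synchronized, plasmion-enriched late schizonts at 2% hematocrit, 1% parasitemia exposed to compound for 8 h. Fixed in glutaraldehyde, permeabilized, RNase-treated, stained with YOYO-1. Ring parasitemia by flow cytometry (100,000 events) vs DMSO. Triplicate; IC50 from 16 concentrations, 180 to 0.8 μM.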

Assay [1] is described as follows: Inhibition of full length recombinant Plasmodium vivax SUB1 expressed in Drosophila S2 cells using Dabsyl-KLVGADDV-SLA-EDANS as substrate measured every 2 mins for 1 hr by FRET assay.

On to `C=CCOC(=O)CC[C@H](NC(=O)[C@H](CC(=O)O)NC(=O)C(=O)[C@H](CNC(C)=O)NC(=O)[C@H](C)NC(=O)[C@@H](NC(=O)[C@@H](NC(C)=O)C1CCCC1)[C@@H](C)O)C(N)=O`, for which, in the assay on Plasmodium falciparum, the inhibition entry was “inactive”. For the same molecule, in assay [1], the IC50 is 2390 nM.

With `C=CCOC(=O)CC[C@H](NC(=O)[C@H](CC(=O)O)NC(=O)C(=O)[C@H](CNC(C)=O)NC(=O)[C@H](C)NC(=O)[C@@H](NC(=O)[C@@H](NC(C)=O)[C@@H](C)CC)[C@@H](C)O)C(N)=O`, the 50% inhibitory concentration (IC50) in assay [1] was determined as 23100 nM.

As to `C=CCOC(=O)CC[C@H](NC(=O)[C@H](CC(=O)O)NC(=O)C(=O)[C@H](C)NC(=O)[C@@H](C)NC(=O)[C@@H](NC(=O)[C@@H](NC(C)=O)C1CCCC1)[C@@H](C)O)C(N)=O`, the inhibition entry in the assay on Plasmodium falciparum was “inactive”.

Regarding `C=CCOC(=O)CC[C@H](NC(=O)[C@H](CC(=O)O)NC(=O)C(=O)[C@H](C)NC(=O)[C@H](C)NC(=O)[C@H](CCCCN)NC(=O)[C@@H](NC(C)=O)[C@@H](C)CC)C(N)=O` (Ac-IKA[X1]DE(OAll)-NH2), the inhibition at 100 µM in the assay on Plasmodium falciparum is 9%. In addition, the IC50 in assay [1] is 140 nM.

For `CC[C@H](C)[C@H](NC(C)=O)C(=O)N[C@H](C(=O)N[C@@H](C)C(=O)N[C@@H](C)C(=O)C(=O)N[C@@H](CC(=O)O)C(N)=O)[C@@H](C)O` (Ac-ITA[X1]D-NH2), the inhibition at 100 µM in the assay on Plasmodium falciparum turned out to be 3%. Moreover, the IC50 in assay [1] amounted to 170 nM.

Consider `C=CCOC(=O)CC[C@H](NC(=O)[C@H](CCC(=O)O)NC(=O)C(=O)[C@H](C)NC(=O)[C@H](C)NC(=O)[C@@H](NC(=O)[C@@H](NC(C)=O)[C@@H](C)CC)[C@@H](C)O)C(N)=O` (Ac-ITA[X1]EE(OAll)-NH2), for which the IC50 in assay [1] came out at 2900 nM.

In the case of `C=CCOC(=O)CC[C@H](NC(=O)[C@H](CC(N)=O)NC(=O)C(=O)[C@H](C)NC(=O)[C@H](C)NC(=O)[C@@H](NC(=O)[C@@H](NC(C)=O)[C@@H](C)CC)[C@@H](C)O)C(N)=O` (Ac-ITA[X1]NE(OAll)-NH2), the inhibition at 100 µM in the assay on Plasmodium falciparum was 31%. The 50% inhibitory concentration (IC50) in assay [1] was found to be 5230 nM.

Take `C=CCOC(=O)CC[C@H](NC(=O)[C@H](CO)NC(=O)C(=O)[C@H](C)NC(=O)[C@H](C)NC(=O)[C@@H](NC(=O)[C@@H](NC(C)=O)[C@@H](C)CC)[C@@H](C)O)C(N)=O` (Ac-ITA[X1]SE(OAll)-NH2): the IC50 in assay [1] worked out at 41800 nM.

With `CC[C@H](C)[C@H](NC(C)=O)C(=O)N[C@H](C(=O)N[C@@H](C)C(=O)N[C@@H](C)C(=O)C(=O)N[C@@H](Cc1nnn[nH]1)C(N)=O)[C@@H](C)O` (Ac-ITA[X1][Ala(1H-tetrazol-5-yl)]-NH2), the inhibition result with Plasmodium falciparum was “inactive”. Besides, the IC50 in assay [1] was found to be 1770 nM.

On to `C=CCOC(=O)CC[C@H](NC(=O)[C@H](CCO)NC(=O)C(=O)[C@H](C)NC(=O)[C@H](C)NC(=O)[C@@H](NC(=O)[C@@H](NC(C)=O)[C@@H](C)CC)[C@@H](C)O)C(N)=O` (Ac-ITA[X1][hSer]E(OAll)-NH2), for which the IC50 in assay [1] was 38800 nM.

On to `C=CCOC(=O)CC[C@H](NC(=O)[C@H](CC(=O)O)NC(=O)C(=O)[C@H](C)NC(=O)CNC(=O)[C@@H](NC(=O)[C@@H](NC(C)=O)[C@@H](C)CC)[C@@H](C)O)C(N)=O` (Ac-ITG[X1]DE(OAll)-NH2), for which the IC50 in assay [1] amounted to 1280 nM.

Take `C=CCOC(=O)CC[C@H](NC(=O)[C@H](CC(=O)O)NC(=O)C(=O)[C@H](C)NC(=O)[C@H](CC(F)(F)F)NC(=O)[C@@H](NC(=O)[C@@H](NC(C)=O)[C@@H](C)CC)[C@@H](C)O)C(N)=O` (Ac-IT[Abu(4,4,4-F3)][X1]DE(OAll)-NH2): the concentration for half-maximal inhibition (IC50) in assay [1] stood at 3600 nM.

Consider `C=CCOC(=O)CC[C@H](NC(=O)[C@H](CC(=O)O)NC(=O)C(=O)[C@H](C)NC(=O)[C@H](CC)NC(=O)[C@@H](NC(=O)[C@@H](NC(C)=O)[C@@H](C)CC)[C@@H](C)O)C(N)=O` (Ac-IT[Abu][X1]DE(OAll)-NH2), for which the IC50 in assay [1] was found to be 350 nM.

As for `C=CCOC(=O)CC[C@H](NC(=O)[C@H](CC(=O)O)NC(=O)C(=O)[C@H](C)NC(=O)[C@H](CN)NC(=O)[C@@H](NC(=O)[C@@H](NC(C)=O)[C@@H](C)CC)[C@@H](C)O)C(N)=O` (Ac-IT[Dap][X1]DE(OAll)-NH2), in assay [1], the IC50 was 13200 nM.

Regarding `C=CCOC(=O)CC[C@H](NC(=O)[C@H](CC(=O)O)NC(=O)C(=O)[C@H](C)NC(=O)C(=C)NC(=O)[C@@H](NC(=O)[C@@H](NC(C)=O)[C@@H](C)CC)[C@@H](C)O)C(N)=O` (Ac-IT[Dha][X1]DE(OAll)-NH2), the inhibition entry in the assay on Plasmodium falciparum is “inactive”. The IC50 in assay [1] came out at 330 nM.

With `C=CCOC(=O)CC[C@H](NC(=O)[C@H](CC(=O)O)NC(=O)C(=O)[C@H](C)NC(=O)[C@H](C)NC(=O)[C@H](Cc1c[nH]c2ccccc12)NC(=O)[C@@H](NC(C)=O)[C@@H](C)CC)C(N)=O` (Ac-IWA[X1]DE(OAll)-NH2), the inhibition at 100 µM with Plasmodium falciparum is 5%. Further, in assay [1], the IC50 was 240 nM.

Consider `C=CCOC(=O)CC[C@H](NC(=O)[C@H](CC(=O)O)NC(=O)C(=O)[C@H](C)NC(=O)[C@H](C)NC(=O)[C@H](CCNC(=O)c1cnccn1)NC(=O)[C@@H](NC(C)=O)[C@@H](C)CC)C(N)=O` (Ac-I[Dab](Pyrazinecarbonyl)A[X1]DE(OAll)-NH2), for which the inhibition at 100 µM in the assay on Plasmodium falciparum turned out to be 10%. In addition, in assay [1], the IC50 was 390 nM.

Regarding `C=CCOC(=O)CC[C@H](NC(=O)[C@H](CC(=O)O)NC(=O)C(=O)[C@H](C)NC(=O)[C@H](C)NC(=O)[C@H](C)NC(=O)[C@@H](NC(C)=O)C1CCCC1)C(N)=O` (Ac-[Gly(cPent)]AA[X1]DE(OAll)-NH2), the inhibition result with Plasmodium falciparum was “inactive”. Besides, the half-maximal inhibitory concentration (IC50) in assay [1] was 58400 nM.

On to `C=CCOC(=O)CC[C@H](NC(=O)[C@H](CC(=O)O)NC(=O)C(=O)[C@H](C)NC(=O)[C@H](CO)NC(=O)[C@@H](NC(=O)[C@@H](NC(C)=O)C1CCCC1)[C@@H](C)O)C(N)=O` (Ac-[Gly(cPent)]TS[X1]DE(OAll)-NH2), for which the inhibition result with Plasmodium falciparum is “inactive”. Further, the IC50 in assay [1] came out at 500 nM.

Consider `C=CCOC(=O)CC[C@H](NC(=O)[C@H](CC(=O)O)NC(=O)C(=O)[C@H](C)NC(=O)C(C)(C)NC(=O)[C@@H](NC(=O)[C@@H](NC(C)=O)C1CCCC1)[C@@H](C)O)C(N)=O` (Ac-[Gly(cPent)]T[Aib][X1]DE(OAll)-NH2), for which the inhibition entry with Plasmodium falciparum is “inactive”. Further, the IC50 in assay [1] is greater than 100000 nM.

As to `C=CCOC(=O)CC[C@H](NC(=O)[C@H](CC(=O)O)NC(=O)C(=O)[C@H](C)NC(=O)CN(C)C(=O)[C@@H](NC(=O)[C@@H](NC(C)=O)C1CCCC1)[C@@H](C)O)C(N)=O` (Ac-[Gly(cPent)]T[Sar][X1]DE(OAll)-NH2), the IC50 in assay [1] came to 4700 nM.

For the molecule `C=CCOC(=O)CC[C@H](NC(=O)[C@H](CC(=O)O)NC(=O)C(=O)[C@H](C)NC(=O)[C@H](C)NC(=O)[C@H](CC(C)C)N(C)C(=O)[C@@H](NC(C)=O)C1CCCC1)C(N)=O` (Ac-[Gly(cPent)][NMeL]A[X1]DE(OAll)-NH2), in assay [1], the half-maximal inhibitory concentration (IC50) was determined as 13200 nM.

For the molecule `C=CCOC(=O)CC[C@H](NC(=O)[C@H](CC(=O)O)NC(=O)C(=O)[C@H](C)NC(=O)[C@H](C)NC(=O)[C@](C)(CC(C)C)NC(=O)[C@@H](NC(C)=O)C1CCCC1)C(N)=O` (Ac-[Gly(cPent)][αMeL]A[X1]DE(OAll)-NH2), the inhibition result with Plasmodium falciparum is “inactive”. In assay [1], the IC50 was 5670 nM.

In the case of `C=CCOC(=O)CC[C@H](NC(=O)[C@H](CC(=O)O)NC(=O)C(=O)[C@H](C)NC(=O)[C@H](C)NC(=O)[C@@H](NC(=O)[C@@H](NC(C)=O)C(CC)CC)[C@@H](C)O)C(N)=O` (Ac-[Nva(3-Et)]TA[X1]DE(OAll)-NH2), the inhibition at 100 µM with Plasmodium falciparum is 8%. In addition, in assay [1], the IC50 was 460 nM.
